Published values of several laboratories.
Protocols differ between the studies behind these lines.

SMILES	cell line	assay	conditions	IC50
C#CCOc1ccc(/C=C/c2cc(OC)cc(OC)c2-c2cnnn2C(=O)NCC)cc1	RAW264.7	NO release, inhibitor, Griess	24 h, LPS-stimulated	10.6 µM
CC1(C)CCC(CN2CCN(c3ccc(C(=O)NS(=O)(=O)c4ccc(NCC5CCOCC5)c([N+](=O)[O-])c4)c(Oc4cnc5[nH]ccc5c4)c3)CC2)=C(c2ccc(Cl)cc2)C1	Maver1	cell growth or viability, ATP luminescence	48 h	0.0065 µM
COc1cc2c(NC3CCN(CCCC(=O)NCCCCCCCCCCCC(=O)N[C@H](C(=O)N4C[C@H](O)C[C@H]4C(=O)NCc4ccc(-c5scnc5C)cc4)C(C)(C)C)CC3)nc(N3CCC(F)(F)CC3)nc2cc1OCCCN1CCCC1	22Rv1	cell growth or viability, CCK-8	7 days	4.1 µM
C=C(F)C(=O)N1CCN(c2nc(OC[C@@H]3CCCN3C)nc3c2CCN(c2cccc4cccc(Cl)c24)C3)C[C@@H]1CC#N	Lu-65	cell growth or viability, ATP luminescence	3D culture	0.00188 µM
CCNCCCn1c2c(c3cc(OC)c(OC)cc3c1=O)C(=O)c1cc3c(nc1-2)OCO3	HL-60	cell growth or viability, MTS	72 h	0.27 µM
Cc1ccc(-c2cc(C(F)(F)F)nn2-c2ccc(S(N)(=O)=O)cc2)cc1	RAW264.7	NO release, inhibitor, Griess	24 h, LPS-stimulated	> 20 µM
COc1ccc(NC(=O)C2=C(C)NC(C)=C(C(=O)Nc3ccc(OC)cc3OC)C2c2ccc(O)cc2)c(OC)c1	Vero	cell growth or viability, MTT		70.3 µM
C#CCOc1ccc(/C=C/c2cc(OC)cc(OC)c2-c2cnnn2C(=O)NCCC)cc1	RAW264.7	NO release, inhibitor, Griess	24 h, LPS-stimulated	0.7 µM
COc1cc2c3c(n(CCCNCCO)c(=O)c2cc1OC)-c1nc2c(cc1C3=O)OCO2	HL-60	cell growth or viability, MTS	72 h	0.29 µM
COc1cc(NC(=O)c2cccc(C)c2)ccc1S(N)(=O)=O	RAW264.7	cell growth or viability, MTT	48 h	> 100 µM
COc1cccc2c1C(=O)c1c(O)c3c(c(O)c1C2=O)C[C@@](O)(C(=O)CO)C[C@@H]3O[C@H]1C[C@H](N)[C@H](O)[C@H](C)O1	NCI-H1299	cell growth or viability, MTT	72 h	0.77 µM
COc1cc(NC(=O)c2ccccc2[N+](=O)[O-])ccc1S(N)(=O)=O	RAW264.7	cell growth or viability, MTT	48 h	> 100 µM
COc1ccc(NC(=O)C2=C(C)NC(C)=C(C(=O)Nc3ccc(OC)cc3OC)C2c2cccc(Cl)c2)c(OC)c1	Vero	cell growth or viability, MTT		67.5 µM
COc1cc(NC(=O)c2cccc(I)c2)ccc1S(N)(=O)=O	RAW264.7	cell growth or viability, MTT	48 h	> 100 µM
COc1cc2c3c(n(CCCn4ccnc4)c(=O)c2cc1OC)-c1nc2c(cc1C3=O)OCO2	HL-60	cell growth or viability, MTS	72 h	> 2 µM
COc1cc(NC(=O)c2ccc(C#N)cc2)ccc1S(N)(=O)=O	RAW264.7	cell growth or viability, MTT	48 h	> 100 µM
CC(C)c1ccccc1[C@@H]1CCCN1C1CC2(CCN(c3ccc(C(=O)NS(=O)(=O)c4ccc(NC[C@H]5CC[C@](C)(O)CC5)c([N+](=O)[O-])c4)c(Oc4cnc5[nH]ccc5c4)c3)CC2)C1	HL-60	cell growth or viability, ATP luminescence	48 h	0.381 µM
